Rows were chosen to be rich in hits. Some 0.92% of all compounds tested hit in one or more screens of this group.
FN deposition inh: fibronectin deposition inhibition. AH1F fibroblasts, Alexa488-fibronectin deposition fluorescence, overnight. inhibition, % at 12.6 µM. 0.086% of 350,000 active;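 active = mean inhibition across replicates of 30% or more, regardless of how many single replicates reach that level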;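 also: positive control wells lacked labelled fibronectin entirely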
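Assay system: AH1F fibroblasts / Quantity: 10000 cells per well / Medium: DMEM plus 2% serum, read in PBS / Reagent: labelled fibronectin 24 nM / Dosing: single dose, pinned / Times: 1 h cell attachment, overnight exposure to compound and label / Signal: fluorescence, ex 485 nm, em 525 nm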
N-glyco inh: N-linked glycosylation inhibition | 0.23% of 360,000 active | reporter increase, % at 12.5 µM | D54 ERlucT glycosylation luciferase reporter, 24 h; percent of 100 nM tunicamycin response;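 active = mean luciferase reporter signal, scaled so untreated is 0 and the glycosylation-blocking control 100, at or above a set limit in every replicate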;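 also: luciferase carries N-glycosylation sites so blocking glycosylation raises the light; 0% = median of neutral control wells and 100% = median of 100 nM tunicamycin wells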
RAD54 branch: RAD54 (human) branch migration inhibition | 0.14% of 360,000 active | RAD54 Holliday junction branch migration, FAM/BHQ fluorescence | Q92698 | inhibition, % at 10.4 µM;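 active = mean normalized replicate activity at least 40 and at least half of replicates scoring 40 or more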;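 also: 0% = median of neutral control wells and 100% = median of positive control wells; inhibitors cause a drop in the FAM fluorescence signal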
Target sequence (Q92698 whole entry, looked up): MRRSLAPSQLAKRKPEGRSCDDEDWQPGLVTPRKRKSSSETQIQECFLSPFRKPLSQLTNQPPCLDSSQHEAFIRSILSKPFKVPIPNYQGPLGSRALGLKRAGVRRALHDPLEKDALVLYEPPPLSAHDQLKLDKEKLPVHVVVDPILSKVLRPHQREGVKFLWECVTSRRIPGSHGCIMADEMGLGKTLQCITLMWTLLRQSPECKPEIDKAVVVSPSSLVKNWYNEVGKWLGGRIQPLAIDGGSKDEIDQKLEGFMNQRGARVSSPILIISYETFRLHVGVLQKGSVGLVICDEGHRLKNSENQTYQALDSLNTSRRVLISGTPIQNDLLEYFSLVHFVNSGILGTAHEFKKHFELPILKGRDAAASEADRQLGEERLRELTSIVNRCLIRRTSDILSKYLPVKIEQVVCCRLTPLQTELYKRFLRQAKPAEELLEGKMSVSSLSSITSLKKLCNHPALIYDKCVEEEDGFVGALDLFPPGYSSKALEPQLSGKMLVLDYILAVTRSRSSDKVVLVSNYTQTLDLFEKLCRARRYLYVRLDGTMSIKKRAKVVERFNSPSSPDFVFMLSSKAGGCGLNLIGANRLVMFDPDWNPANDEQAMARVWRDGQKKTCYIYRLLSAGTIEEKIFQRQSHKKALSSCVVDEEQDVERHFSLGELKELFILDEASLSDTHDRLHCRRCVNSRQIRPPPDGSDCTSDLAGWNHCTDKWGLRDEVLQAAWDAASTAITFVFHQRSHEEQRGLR
RAD52 anneal inh: RAD52 (human) annealing inhibition; 0.46% of 360,000 active; inhibition, % at 18.7 µM; recombinant RAD52 DNA annealing, FRET fluorescence; P43351;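 active = every replicate showing at least 50% inhibition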
AF4-AF9 inh: blocks AF4 peptide binding to human AF9. P42568. AlphaScreen, biotin-AF4 peptide binding to FLAG-AF9. inhibition, % at 10 µM. 0.47% of 350,000 active;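 active = every replicate reaching a set inhibition limit, whatever the replicate mean, cut at about 25% in these data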;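 also: 0% = plate neutral control median and 100% = total signal loss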
Active calls of the source: *; . = no result given; ! = not confirmed by another sample.

SMILES	FN deposition inh	N-glyco inh	RAD54 branch	RAD52 anneal inh	AF4-AF9 inh
O=C1C(=O)c2cccnc2-c2ncccc21	44.9*	-18.0	.	41.9	-23.5
CN(C)C(=O)C[C@@H]1CC[C@@H]2[C@H](COC[C@H](O)CN2C(=O)c2ccncc2)O1	7.8	.	2.4	69.8*	7.9
Cc1ccc(-c2ccc(C3C(C#N)=C(N)Oc4n[nH]c(C)c43)o2)cc1 (centres undefined)	-23.2	12.5	-1.7	.	.
Cc1cc(N2CCN(c3ccccc3)CC2)nc2ccccc12	-4.3	-1.8	4.1	-2.7	-0.3
CCC(=O)N(C)C[C@H]1Oc2cc(C#CC3CC3)ccc2S(=O)(=O)N([C@@H](C)CO)C[C@H]1C	.	.	-2.6	16.9	-12.1
O=C(Nc1ccc2oc(-c3cccnc3)nc2c1)c1ccc([N+](=O)[O-])o1	4.5	34.9*	.	-14.9	-1.2
CCNC(=O)C[C@H]1CC[C@@H]2[C@H](COc3ccc(NC(=O)c4ccc5c(c4)OCO5)cc3C(=O)N2C)O1	-28.6	.	-20.3	-5.7	-1.3
CN1C(=O)c2cc(NC(=O)Nc3ccc(Cl)cc3)ccc2OC[C@@H]2O[C@@H](CC(=O)NCCN3CCCCC3)CC[C@H]21	2.7	.	10.3	52.6*	13.6
Cc1ccc(S(=O)(=O)N2C[C@H](O)COC[C@@H]3O[C@H](CC(=O)NCCN4CCCCC4)CC[C@H]32)cc1	-4.3	.	1.5	9.2	-1.7
CC(C)C(=O)Nc1ccc2c(c1)C(=O)N(C)[C@H]1CC[C@H](CC(=O)NCc3ccccc3F)O[C@@H]1CO2	-1.8	.	-8.3	.	.
COc1cc(F)ccc1-c1csc(C(NC(C)=O)c2ccc(F)c(F)c2)n1 (centres undefined)	-5.3	42.2*	5.2	-8.9	-4.2
COc1ccc(C#Cc2ccc3c(c2)[C@H]2[C@H](CCN2C(=O)c2ccccn2)[C@@H](CO)N3)cc1	6.6	.	.	19.0	26.1*
Cc1nc(-c2ccccc2)sc1-c1nc(-c2ccncc2)ncc1S(=O)(=O)c1ccccc1	.	57.1*	-1.1	.	.
CCOC(=O)Cc1csc(/N=C/c2c(O)n(-c3ccc(C)c(C)c3)c(=O)c3ccccc23)n1	6.0	71.5*	.	.	.
O=c1c2ccccc2sn1-c1ccccc1	.	2.8	-3.3	.	.
COc1ccc2c3c(n(C)c2c1)[C@H](CO)N(C(=O)c1ccccc1)CC31CN(CC2CC2)C1	.	.	.	.	7.2
COc1ccccc1C(=O)Nc1ccc2c(c1)OC[C@H](C)N(C)C[C@@H](C)[C@H](OC)CN(C)C2=O	0.1	.	4.7	5.0	-2.2
Cc1cc2cc(CNC(=O)Cc3ccc([N+](=O)[O-])cc3)ccc2n1C	-1.5	1.2	.	-29.4	-0.3
COc1cccc(NC(=O)Nc2ccc3c(c2)C(=O)N(C)C[C@H](OC)[C@H](C)CN(CC2CC2)[C@@H](C)CO3)c1	0.3	.	-10.0	45.4	7.3
c1ccc(CN2CCC(Nc3nc(-c4cccnc4)nc4ccccc34)CC2)cc1	1.9	39.6*	46.0	27.6	9.5
NS(=O)(=O)c1ccc(NC(=O)c2cccc3cc4ccccc4nc23)cc1	1.6	62.2*	.	-0.1	0.0
Cc1c(C(=O)Nc2ccc3oc(-c4cccnc4)nc3c2)oc2ccccc12	28.2	29.8*	-2.7	.	.
O=C(C1CC1)N1C[C@@H]2N[C@H](C1)C2c1ccc(/C=C/c2ccccc2)cc1 (some centres undefined)	-9.4	.	.	51.0*!	10.5
CN(C)C(=O)c1ccc(-c2ccc3c(c2)[C@@H]2[C@@H](CCN2C(=O)C2CC2)[C@H](CO)N3C)cc1	-11.4	.	1.2	5.2	-12.3
C[C@H](CO)N1C[C@H](C)[C@@H](CN(C)Cc2ccc(-c3ccccc3)cc2)OCc2ccccc2-c2c(n(C)c3ccccc23)C1=O	16.4	.	.	80.1*	2.8
SMILES	FN deposition inh	N-glyco inh	RAD54 branch	RAD52 anneal inh	AF4-AF9 inh
C[C@H]1CN([C@@H](C)CO)C(=O)c2cc(NS(=O)(=O)c3cn(C)cn3)ccc2O[C@@H]1CN(C)Cc1ccc(-c2ccccc2)cc1	-0.5	.	-8.8	7.2	-8.2
CN1C(=O)c2cc(NC(=O)c3cnccn3)ccc2OC[C@@H]2O[C@H](CC(=O)O)CC[C@H]21	-3.5	.	1.3	1.5	0.2
CCCNC(=O)Nc1ccc2c(c1)C(=O)N(C)C[C@H](OC)[C@H](C)CN(C)[C@H](C)CO2	-4.8	.	4.3	9.2	-1.4
CCC(=O)Nc1ccc2c(c1)OC[C@H](C)N(Cc1ccccc1C(=O)O)C[C@H](C)[C@@H](OC)CN(C)C2=O	-4.7	.	.	6.7	-1.7
CC(C)(C)c1ccc(OCc2ccc(C(=O)Nc3cccnc3)o2)cc1	-13.5	28.6*	-8.1	-16.7	3.4
COc1ccc(Cl)cc1C(Nc1cccnc1)c1ccc2cccnc2c1O (centres undefined)	-1.0	5.6	.	-10.6	25.7*
COc1cc2c(C#N)c(N3CCc4ccccc4C3)nc(N)c2c(N)n1	.	25.9*	1.7	.	.

From PubChem BioAssay
